The list is not random: actives were taken first. Their share in the collection is about 2.9%.
M1 PAM parental: nonselective activator or artifact in parental CHO-K1 calcium assay; ATP EC20, Fluo-8 calcium fluorescence; 0% at ATP EC20, 100% at ATP max; activation, % at 3 µM; 0.02% of 360,000 active; AID 602247;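 active = activation above the run cutoff, the mean activation of all test compounds plus 3 SD, cut at about 40% in these data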;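 also: peak over basal fluorescence ratio in a 140 s read after ATP addition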
OX1R antag-1: antagonists of human orexin 1 receptor (OX1R); O43613; OX1R-expressing cells, FRET antagonist read-out; inhibition, % at 6.6 µM; 1.8% of 330,000 active; AID 485270; in the data active = inhibition mostly above about 38%, no sharp cut-off; inactive = mostly below about 40%;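 also: 0% = agonist challenge alone and 100% = reference antagonist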
Target sequence (O43613 whole entry, looked up): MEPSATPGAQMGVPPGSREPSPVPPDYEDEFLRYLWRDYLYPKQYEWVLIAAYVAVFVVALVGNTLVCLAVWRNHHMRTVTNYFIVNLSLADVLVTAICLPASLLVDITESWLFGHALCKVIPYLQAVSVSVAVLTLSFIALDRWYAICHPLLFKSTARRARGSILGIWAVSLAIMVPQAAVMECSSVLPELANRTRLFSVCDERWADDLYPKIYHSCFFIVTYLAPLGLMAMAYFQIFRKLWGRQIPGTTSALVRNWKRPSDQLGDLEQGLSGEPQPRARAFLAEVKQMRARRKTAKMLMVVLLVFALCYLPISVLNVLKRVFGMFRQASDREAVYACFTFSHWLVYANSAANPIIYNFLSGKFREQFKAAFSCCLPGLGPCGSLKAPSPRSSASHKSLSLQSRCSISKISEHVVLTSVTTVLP
CHO parental Ca: signal in parental CHO cells, OX1R antagonist counter-screen; inhibition, % at 5.6 µM; parental CHO-K1, ATP-induced calcium, Fluo-8 fluorescence; 0.63% of 330,000 active;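 active = inhibition above that plate's mean sample inhibition plus 3 SD, cut at about 26% in these data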;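 also: 0% = ATP-challenged DMSO wells and 100% = DMSO wells without ATP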
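Test system: untransfected parental CHO cell line; also added: ATP stimulus; dosing: 5.6 µM, single dose; signal: calcium-sensitive Fluo-8 fluorescence; measure: percent inhibition of ATP-evoked calcium rise, normalized to controls; benchmarks: low control ATP plus DMSO, high control DMSO only; replication: one well per compound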
CHO-K1 Ca antag: counter-screen for M1 antagonists: effect in parental CHO-K1 cells; ATP-induced calcium, Fluo-8 fluorescence; inhibition, % at 3 µM; 0.6% of 360,000 active;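 active = inhibition above a per-plate cutoff, the plate's mean sample inhibition plus 3 SD, cut at about 24% in these data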;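 also: 0% = DMSO plus EC80 ATP and 100% = DMSO alone without ATP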
M1 ag parental: counter-screen for M1 agonists: effect in parental CHO-K1 cells. Fluo-8 calcium fluorescence; scaled to maximal ATP response, vehicle zero. AID 602248. activation, % at 3 µM. 0.48% of 360,000 active; in the data active = activation above about 15%;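 also: untransfected CHO-K1 host cells lacking M1 receptor as counterscreen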
OX1R antag-2: antagonists of human orexin 1 receptor | O43613 | CHO/OX1R cells, Fluo-8 calcium fluorescence, orexin A | inhibition, % at 5 µM | 0.43% of 330,000 active | AID 434989;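 active = inhibition above its plate's threshold, mean inhibition of all tested compounds on the plate plus 3 SD, cut at about 37% in these data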;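 also: 0% = orexin A challenge wells and 100% = SB-334867-A antagonist wells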
* = called active by the depositor; / = no result shown; + = active, no number.

SMILES | M1 PAM parental | OX1R antag-1 | CHO parental Ca | CHO-K1 Ca antag | M1 ag parental | OX1R antag-2
COc1ccc(S(=O)(=O)N/N=C\c2ccc([N+](=O)[O-])o2)c(OC)c1 | -11 | 18 | 0 | 5 | 0 | 6
CCN(CC)CCn1c(=S)[nH]c2cc(C(=O)N3CC(C)CC(C)C3)ccc2c1=O (centres undefined) | -6 | 6 | -16 | -7 | 0 | -4
O=C(COC(=O)/C=C/c1ccc(Cl)cc1)NCc1cccs1 | 22 | / | / | -4 | 9 | /
CCCCNC(=O)C1(C)CCCCN1C(=O)c1cc(C#N)cs1 (centres undefined) | -9 | / | / | -5 | 1 | /
O=C(OCc1ccccc1)N1CCCCC1c1c(Cl)cccc1Br (centres undefined) | 14 | / | / | 6 | 0 | /
O=C1NC(Cc2ccc(O)cc2)c2nc3cc(F)c(F)cc3c(=O)n2-c2cc3ccccc3cc21 (centres undefined) | -10 | / | / | 35* | 1 | /
N#Cc1ccc(CN2CCN(C(=O)c3cc(C4CC4)nn3-c3ccccc3)CC2)cc1 | 1 | -2 | -16 | -10 | 2 | -10
CC(=O)c1cccc(NC(=O)c2ccc(C)c(S(=O)(=O)N3CCOCC3)c2)c1 | -2 | 27 | -15 | -13 | 2 | -12
CC(=O)c1sc2nc(C)c3c(c2c1N)CCCC3 | 16 | 50* | -18 | -9 | 1 | -32
C=CCn1c(SC)nnc1-c1ccc2ncccc2c1 | 15 | 15 | -12 | 2 | 17* | -14
CC(C)(C)OC(=O)C[C@@H]1C/C=C\C[C@H](CC(=O)N(CCO)Cc2ccccc2)C(=O)N[C@H](Cc2ccccc2)COC1=O | -8 | 19 | -32 | -9 | 4 | -10
Cc1ccc(NC(=O)c2cc(-c3cccc(O)c3)on2)cc1C | -5 | 38* | 21 | -8 | 1 | 13
O=[N+]([O-])c1ccc(O)c2cccnc12 | 13 | 66* | -4 | 2 | 1 | -10
CN(C)c1ccc(CNC(=O)C2Cc3c(-c4ccccc4Oc4ccccc4)ccnc3O2)cc1 (centres undefined) | 2 | / | / | -4 | -1 | /
O=C(Nc1ncc([N+](=O)[O-])s1)c1ccccc1Br | 4 | 43* | 4 | -3 | 13 | -2
Cc1ccc(C)c(S(=O)(=O)N2CCCC2CNC(=O)C(=O)NCCc2ccco2)c1 (centres undefined) | 14 | 58* | -15 | -5 | 4 | 11
N/C(=N\OC(=O)c1ccccc1F)c1cccc([N+](=O)[O-])c1 | 5 | 30 | -3 | 1 | 0 | -5
COc1ccc(CCNCc2csc3nc4ccccc4n23)cc1OC | 2 | 53* | 27 | 7 | 4 | 29
CCS(=O)(=O)Nc1ccc(C2=NN(C(=O)c3ccco3)C(c3cccc(F)c3)C2)cc1 (centres undefined) | 15 | -2 | -19 | 0 | 1 | -31
COc1ccc(-c2ccc(CN3C(C)C(=O)N(Cc4cn(CC5CCCCC5)nn4)CCS3(=O)=O)cc2)cc1 (centres undefined) | -15 | / | / | 25* | 0 | /
Cc1c(C(=O)Nc2nonc2-c2ccc(F)cc2)oc2ccc(F)cc12 | -11 | 49* | 2 | 2 | 1 | 0
CCc1ccc2oc(C(=O)NCCc3ccc(S(N)(=O)=O)cc3)cc(=O)c2c1 | 15 | 4 | -11 | -2 | 1 | -29
Cc1ccc(C(=O)NCC(c2ccco2)N2CCCCC2)s1 (centres undefined) | 18 | -9 | -6 | -11 | 0 | -4
COc1cncc(C#Cc2ccccn2)c1 | 15 | / | / | -17 | 0 | /
Cc1cc(S(=O)(=O)Nc2ccc3cn[nH]c3c2)c(C)cc1Cl | -9 | 28 | 40* | -8 | 8 | 7
SMILES | M1 PAM parental | OX1R antag-1 | CHO parental Ca | CHO-K1 Ca antag | M1 ag parental | OX1R antag-2
COC(=O)NC1CC2C=CC1C1C=CC21 (centres undefined) | -2 | / | / | 0 | 0 | /
CN(C)c1cccc(NC(=O)c2ccco2)c1 | 12 | 6 | -13 | -6 | 0 | -15
CCC(C)n1c(=N)c(C#N)cc2c(=O)n3ccccc3nc21 (centres undefined) | 7 | 18 | -8 | 3 | 1 | -14
Cc1cc(OCC(=O)Nc2ccncc2)c(C)cc1Br | -15 | 28 | 58* | 32* | 14 | 14
CN(C)/C=N/NC(=O)C1Cc2c(ccc3ccccc23)O1 (centres undefined) | 18 | 7 | -10 | 0 | 16* | -4
O=C(Nc1cccc(Cl)c1)Nc1ccc2nccnc2c1 | -29 | 34* | 10 | 17 | 14 | 8
O=C(COC(=O)COc1ccccc1)NCc1ccccc1 | 7 | 11 | 6 | 5 | 19* | -2
O=C(OCC(=O)N1CCCC1)c1ccc(Cl)c([N+](=O)[O-])c1 | 18 | 65* | -2 | -7 | 2 | 1
O=C(NCCC1CCCCN1S(=O)(=O)c1ccccc1)C(=O)Nc1ccc(F)cc1F (centres undefined) | 2 | 22 | -13 | -1 | 0 | -28
CCCCCCCCCCCCCCCC[n+]1cccc2ccccc21 | -1 | 30 | 89* | 12 | -1 | 63*
COc1ccc(C2CCCN2C(=O)Nc2ccc(F)cc2)cc1OC (centres undefined) | 15 | 15 | 1 | -3 | 0 | -6
COCCCn1c(=N)c(C(=O)NCc2ccc3c(c2)OCO3)cc2c(=O)n3ccccc3nc21 | 10 | 59* | -12 | -2 | 0 | -18
CC(=O)Nc1ccc(NC(=O)COC(=O)c2ccc([N+](=O)[O-])o2)cc1 | -16 | 37* | -7 | 8 | 0 | -10
CC12CCC(c3c(C(=O)O)nn(-c4ccccc4)c31)C2(C)C (centres undefined) | 2 | 41* | -4 | 7 | 0 | 17
CC(=O)Oc1ccc(C(=O)Cc2ccccn2)c(O)c1 | -11 | 15 | -8 | 24* | -1 | -14
Cc1ccc(C2CC(=O)Oc3cc(C)c(Br)c(C)c32)cc1 (centres undefined) | 18 | 15 | -5 | -14 | 0 | -5
CC(=O)Nc1ccc2nc3c(=O)n(C)c(=O)n(C)c3nc2c1 | 8 | 60* | -7 | -2 | 1 | 3
Cc1ccc(N2CC(C(=O)Nc3cc(S(=O)(=O)N4CCCCC4)ccc3C)CC2=O)cc1 (centres undefined) | -4 | / | / | -1 | 0 | /
CN(C)S(=O)(=O)c1ccc(NC(=O)CSc2nc3ccccc3n2-c2ccccc2)cc1 | 8 | -2 | -4 | -4 | 0 | -3
CCc1nc2ccc(C(=O)N(C)CCCN(C)C)cn2c1N(C)Cc1cc2ccccc2s1 | 2 | / | / | 0 | 1 | /
